The source of these data is ChEMBL document CHEMBL1121654, “New antiarrhythmic agents. 6. Quantitative structure-activity relationships of aminoxylidides” (J Med Chem, 1981).

Series [1] is described as follows: Compound was evaluated for -Log [fraction ionized x ED50 (protection)]. It counts as ADME.
Series [2] can be described thus: Partition coefficient (logP). It counts as physicochemical. The settings on record: octanol/water. In outline:
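1-Octanol/water partition by titration: 10–40 mL aqueous test compound (1 mM) with 4–25 mL 1-octanol, stirred vigorously, titrated with 0.1 N NaOH; apparent pKa′ calculated, from which partition coefficient obtained.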

A short description of series [3]: Dissociation constant (pKa). It counts as physicochemical.
Series [4] is filed under the species Mus musculus. Nature of the series: Compound was evaluated for protection against tachycardia in mice. It counts as functional. In outline: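 Mice given test agent, then chloroform-induced tachycardia (modified Lawson method); efficacy scored as percentage of mice protected at each dose. Doses stepped ≥0.15 log unit up/down to give low, medium and high protection incidence; ED50 (mmol/kg) by Berkson logit chi-square method.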

The species named for series [5] is Mus musculus. Nature of the series: Compound was evaluated for ataxia in mice. In kind it is functional.
Series [6] is described as follows: Therapeutic index is the ratio of ED50 (ataxia) to ED50 (protection) in mice. The note with it: mouse; read-out: TI.

A word on the logP: it is the decadic logarithm of the partition coefficient of the neutral form, usually between octanol and water. Low readings indicate lower lipophilicity, high ones higher lipophilicity. One may read the pKa as the negative logarithm of the acid dissociation constant. By ED50 is commonly meant the dose that gives a 50% effect, or the effect in half of the subjects. High values mean weaker potency, low ones greater potency.

With `CCN(CC)CCC(=O)Nc1c(C)cccc1C`, in series [1], the “p[BH+50]” value worked out at 0.9. This compound also displayed a logP in series [2] of 2.21. The compound also displayed a pKa in series [3] of 8.83. Besides, the ED50 in series [4] is 130 µmol/kg; in series [5], 210 µmol/kg. The selectivity ratio in series [6] amounted to 1.6.

As for `Cc1cccc(C)c1NC(=O)CC(C)N` (configuration not stated), the “p[BH+50]” value in series [1] is given as 0.62. In series [2], this compound yielded a logP of 0.84. Further, the pKa in series [3] was 8.71. The values for the ED50 in series [4] and in series [5] were 250 µmol/kg and 1640 µmol/kg, respectively. Further, the selectivity ratio in series [6] stood at 6.6.

Take `Cc1cccc(C)c1NC(=O)CCCC(C)N` (configuration not stated): the “p[BH+50]” value in series [1] was 0.72. This compound had a logP in series [2] of 1.41. The same compound registered a pKa in series [3] of 9.79. Moreover, the values for the ED50 in series [4] and in series [5] were 190 µmol/kg and 1170 µmol/kg, respectively. Moreover, in series [6], the selectivity ratio amounted to 6.2.

`CCN(CC)C(C)CCCC(=O)Nc1c(C)cccc1C` (configuration not stated): the “p[BH+50]” value in series [1] came to 1. The compound further yielded a lipophilicity (logP) in series [2] of 2.64. Besides, the pKa in series [3] was 10.1. For the same compound, the ED50 in series [4] was 100 µmol/kg; in series [5], 790 µmol/kg. The selectivity ratio in series [6] was determined as 7.9.

`CCN(CC)CCCCCC(=O)Nc1c(C)cccc1C`: the “p[BH+50]” value in series [1] worked out at 0.89. Also, the lipophilicity (logP) in series [2] came to 2.95. Also, the pKa in series [3] was 10.2. Also, the ED50 in series [4] turned out to be 130 µmol/kg; in series [5], 670 µmol/kg. Further, the selectivity ratio in series [6] came out at 5.2.

For `CCN(CC)CCCCC(=O)Nc1c(C)cccc1C`, the “p[BH+50]” value in series [1] came out at 0.92. The compound also registered a logP in series [2] of 2.42. The compound further returned a pKa in series [3] of 9.96. Further, the ED50 in series [4] worked out at 120 µmol/kg; in series [5], 660 µmol/kg. For the same compound, in series [6], the selectivity ratio was found to be 5.5.

In the case of `CCN(CC)C(C)CC(=O)Nc1c(C)cccc1C` (configuration not stated), the “p[BH+50]” value in series [1] was 1.31. The lipophilicity (logP) in series [2] was found to be 2.63. The compound further gave a pKa in series [3] of 9.03. The ED50 in series [4] was determined as 50 µmol/kg; in series [5], 90 µmol/kg. In series [6], the selectivity ratio was 1.8.

Regarding `Cc1cccc(C)c1NC(=O)CCCN`, the “p[BH+50]” value in series [1] came out at 0.1. The compound also yielded a logP in series [2] of 0.71. Besides, the pKa in series [3] worked out at 9.35. The ED50 in series [4] worked out at 800 µmol/kg; in series [5], 3250 µmol/kg. In series [6], the selectivity ratio was determined as 4.1.

As for `Cc1cccc(C)c1NC(=O)CCCCCN`, the “p[BH+50]” value in series [1] stood at 0.57. Further, the logP in series [2] is 1.29. This compound also displayed a pKa in series [3] of 10.1. Also, the ED50 in series [4] is 270 µmol/kg; in series [5], 2070 µmol/kg. The selectivity ratio in series [6] came to 7.7.

Turning to `CCN(CC)C(C)C(=O)Nc1c(C)cccc1C` (configuration not stated), in series [1], the “p[BH+50]” value came out at 0.88. The logP in series [2] worked out at 2.73. Also, the pKa in series [3] came out at 7.93. Further, the ED50 in series [4] was 170 µmol/kg; in series [5], 130 µmol/kg. Further, the selectivity ratio in series [6] was 0.8.

In the case of `CCN(CC)C(C)CCC(=O)Nc1c(C)cccc1C` (configuration not stated), the “p[BH+50]” value in series [1] was 0.68. The same compound showed a logP in series [2] of 2.66. In addition, the pKa in series [3] came to 9.87. In addition, the ED50 came out at 210 µmol/kg in series [4] and 1150 µmol/kg in series [5]. For the same compound, the selectivity ratio in series [6] worked out at 5.5.

On to `Cc1cccc(C)c1NC(=O)CCC(C)N` (configuration not stated), for which, in series [1], the “p[BH+50]” value was determined as 0.45. This compound also returned a logP in series [2] of 1.08. The compound also displayed a pKa in series [3] of 9.36. Further, the 50% effective dose (ED50) in series [4] came out at 360 µmol/kg; in series [5], 2660 µmol/kg. In series [6], the selectivity ratio is 7.4.

Regarding `CCN(CC)CCCC(=O)Nc1c(C)cccc1C`, the “p[BH+50]” value in series [1] amounted to 0.86. The same compound came in with a logP in series [2] of 2.06. In series [3], the pKa amounted to 9.52. Further, the ED50 in series [4] came to 140 µmol/kg; in series [5] it was 760 µmol/kg. Moreover, the selectivity ratio in series [6] came to 5.4.

As to `Cc1cccc(C)c1NC(=O)C(C)N(C)C` (configuration not stated), the “p[BH+50]” value in series [1] was 0.94. This compound yielded a log partition coefficient (logP) in series [2] of 1.53. This compound also had a pKa in series [3] of 7.33. Also, the results for the ED50 in series [4] and in series [5] were 250 µmol/kg and 200 µmol/kg, respectively. Besides, in series [6], the selectivity ratio was 0.8.

Consider `Cc1cccc(C)c1NC(=O)CCCCN`, for which the “p[BH+50]” value in series [1] was determined as 0.51. In series [2], this compound returned a logP of 1.02. The pKa in series [3] is 9.81. Moreover, the ED50 was determined as 310 µmol/kg in series [4] and 1810 µmol/kg in series [5]. The selectivity ratio in series [6] is 5.8.

On to `CCN(CC)CCCCCCC(=O)Nc1c(C)cccc1C`, for which the “p[BH+50]” value in series [1] is listed as 1.4. The compound also returned a logP in series [2] of 3.48. The same compound had a pKa in series [3] of 10.2. Besides, the median effective dose (ED50) came out at 40 µmol/kg in series [4] and 830 µmol/kg in series [5]. In addition, the selectivity ratio in series [6] worked out at 21.

In the case of `Cc1cccc(C)c1NC(=O)CCN`, in series [1], the “p[BH+50]” value is reported as 0.16. This compound gave a logP in series [2] of 0.62. Also, the pKa in series [3] is 8.75. The ED50 in series [4] was 720 µmol/kg; in series [5] it was 2300 µmol/kg. Besides, the selectivity ratio in series [6] is 3.2.

Take `Cc1cccc(C)c1NC(=O)CN` [GLYCINEXYLIDIDE]: the “p[BH+50]” value in series [1] is on record as 0.37. Moreover, the logP in series [2] was 0.45. In series [3], this compound displayed a pKa of 7.42. Further, the ED50 in series [4] is 840 µmol/kg; in series [5] it was 620 µmol/kg. Besides, the selectivity ratio in series [6] is 0.7.

For `CCN(CC)CC(=O)Nc1c(C)cccc1C` [LIDOCAINE], the “p[BH+50]” value in series [1] was 0.88. In addition, the ED50 in series [4] was determined as 210 µmol/kg; in series [5], 180 µmol/kg.

Take `Cc1cccc(C)c1NC(=O)C(C)N` (configuration not stated) [TOCAINIDE]: the “p[BH+50]” value in series [1] is on record as 0.5. The compound further returned a logP in series [2] of 0.76. Also, the pKa in series [3] is 7.54. Also, the figures for the ED50 in series [4] and in series [5] were 550 µmol/kg and 760 µmol/kg, respectively. Also, the selectivity ratio in series [6] came to 1.4.
